Broadly, the apparent Kd is a dissociation constant that holds for the conditions of the assay.

Data on 36 sequences can be found in the EternaBench riboswitch data.

This data set has as its system MS2 coat protein. Description: apparent Kd, MS2 coat protein; higher = weaker binding; RNA-MaP array. The method, boiled down: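 Sequenced DNA templates on an Illumina sequencing chip were transcribed into the designed RNAs. These were incubated at room temperature in Tris-HCl pH 7.5 buffer containing KCl, MgCl2, BSA, DTT, tRNA and Tween20 with fluorescently labeled MS2 coat protein at 1.5 nM to 3 μM, with or without input ligand. Apparent Kd is the median of binding-curve fits per cluster, and designs with fewer than 10 clusters measured were excluded.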

[1] abbreviates: designed as: ON switch for flavin mononucleotide, no ligand.
Setting [2] is: ligand present: flavin mononucleotide, designed as: ON switch for flavin mononucleotide.
Setting [3] is: designed as: OFF switch for flavin mononucleotide, no ligand.
Setting [4] is: ligand present: flavin mononucleotide, designed as: OFF switch for flavin mononucleotide.

With “AAACAAAUGCAAGGAUAUCAUAAUACAAACAGGAGAGAAGGUGCAGAGCACAUGAGGAUCACCCAUGUCCUAGGAUAUUCCUAA”, the “apparent Kd” value reads like this: under setting [1], 121 nM; under setting [2], 80.4 nM.

Consider “CACUGGUACGAGAAGGCACCUGAAGUUGAGAAGUGAGGAUAUCGAAAUAAACACAUGAGGAUCACCCAUGUGAUCCAAGGACGA”, for which the “apparent Kd” value stood at 121 nM under setting [3] and 91.6 nM under setting [4].

As for “UCAGUGUCAGGAUAUUCUAACGAGGGUAGUGCGCCCUUUGUGAAGAAGGGACAUGAGGAUCACCCAUGUACUUG”, the “apparent Kd” value under setting [3] came to 51.2 nM and the “apparent Kd” value under setting [4] is 125 nM.

Regarding “AGUGGUGCAACUGAUACCAGAUUUAUACGAGACAUGAGGAUCACCCAUGUCGAAAGACAAAUCCCUUGGCAGCAGACACGAUCCC”, the “apparent Kd” value amounted to 9.42 nM (designed as: ON switch for theophylline, no ligand) and 8.85 nM (ligand present: theophylline, designed as: ON switch for theophylline).

With “GACGUGUCGCAGAAGGUGGCGAGGAUAGACAUGAGGAUCACCCAUGUGGGACGCGUUAGGUCUGCCAAGGAUAUGCGCAACUCU”, the “apparent Kd” value by setting is: under setting [3], 54.3 nM; under setting [4], 28.7 nM.

On to “CGUCCCUAGCAGAAGGUUCUUUGGGCUGCAGUGAAAGGAUAUGCCAGCACAUGAGGAUCACCCAUGUCUGUCGGAUGCACCAGA”, for which the “apparent Kd” value is, setting by setting: under setting [1], 63.9 nM; under setting [2], 47 nM.

For “GCAGGUAAGUAGAAGGGUCGCACCAUACUGACGACAGGAUAUACUGUCCGAAACUCGUCAUUACAUGAGGAUCACCCAUGUUUA”, the “apparent Kd” value is, setting by setting: under setting [3], 21.2 nM; under setting [4], 11.1 nM.

As for “GACCGUGUCAAUCAUCAUCAACAUGAGGAUCACCCAUGUACCAAGGAUAUCUCGCACUACAAGUCAGAGAAGGUGGGUUUACUC”, the “apparent Kd” value under setting [1] turned out to be 241 nM and the “apparent Kd” value under setting [2] was determined as 152 nM.

With “UCAUCACAUGAGGAUCACCCAUGUCGUAGGUGAUCAGGAUAUGCCUAUGCCUCCAUGGCGGCAGAAGGGAUGCGGG”, the “apparent Kd” value by setting is: under setting [1], 795 nM; under setting [2], 603 nM.

Consider “AGAACUUUGGUGGAUACCAGCUUCUGGCCAUCCUUCAAAUACAUGAGGAUCACCCAUGUUAGCCCUUGGCAGCCAACAUAGACUG”, for which the “apparent Kd” value turned out to be 22.4 nM (designed as: OFF switch for theophylline, no ligand) and 222 nM (ligand present: theophylline, designed as: OFF switch for theophylline).

For the sequence “CAGAGCCAAAACAAGGAUAUACAUAACAUUACAUGAGGAUCACCCAUGUUAUAGCUAACCUUGUAGUAGAAGGUGUUUGGCAACAU”, the “apparent Kd” value under setting [1] stood at 7.36 nM and the “apparent Kd” value under setting [2] is 6.39 nM.

In the case of “UAUCUACUAUGAGGAUAUCGACAAUGGAUGAACAUGAGGAUCACCCAUGUAACUCAUGGUCCCUUCGAGAAGGCAUGCUAUAAC”, the “apparent Kd” value was determined as 55 nM under setting [3] and 59.5 nM under setting [4].

As to “AAACACAACCAGAAGGCCAAAACAUGAGGAUCACCCAUGUAGAUAAGAAGAGUAAGCACUGUCAUGGAGGAUAUGGGUCAAAAC”, the “apparent Kd” value under setting [1] is 20.8 nM and the “apparent Kd” value under setting [2] was determined as 7.12 nM.

Turning to “GCCUAGCUAGGAUAUACCAGAGUGUAUACUUAUGUGGAUCGACAUGAGGAUCACCCAUGUAGAAGGAGCAAGAU”, the “apparent Kd” value was determined as 30.8 nM under setting [3] and 58 nM under setting [4].

Take “UUGAUCUGACGAGGAUAUAUCAUAACACCUUUGAUAGAAGGCGUGAUCGACAUGAGGAUCACCCAUGUGCGUGACUUUGGUAGU”: the “apparent Kd” value under setting [1] came to 11.6 nM and the “apparent Kd” value under setting [2] came out at 10.8 nM.

As for “AUUUCUUCGGUCAGGAUAUCUAGUGUAACGCGGUCAGAGAAGGGACAUGAGGAUCACCCAUGUGUGACUCUCUG”, the “apparent Kd” value is, setting by setting: under setting [3], 5.77 nM; under setting [4], 5.9 nM.

For the sequence “AAACGACAUGAGGAUCACCCAUGUACCUUUUACCUAGGAUAUCAGGUGCAUCAUACGUGCUGAGAAGGAGGCUCGC”, the “apparent Kd” value came out at 64.1 nM under setting [1] and 59.7 nM under setting [2].

“AAACAUACGUGAGGAUAUCCCGUUUGAGAGGCUAGUAUCAUCGAAACAUGAGGAUCACCCAUGUCGGAGAAGGCACUACAGGAG”: the “apparent Kd” value was 6.63 nM under setting [1] and 6.6 nM under setting [2].

Take “GUACAUAUAGAGAAGGGUGAGUAUAUCAGCCUCACAGGAUAUCUGAUGAGUGACAUGAGGAUCACCCAUGUGGUUGUCGGUAGG”: the “apparent Kd” value is, setting by setting: under setting [3], 214 nM; under setting [4], 102 nM.

As for “CAAGAGUUAGAAGGAUAUACAAGAUGCUGAAAGAAACGUGAACAAAACAUGAGGAUCACCCAUGUGAAGAAGGUCAAAUAGAAA”, the “apparent Kd” value by setting is: under setting [3], 10.4 nM; under setting [4], 9.21 nM.

“AUAAACUAACAUGAGGAUCACCCAUGUAUGGAGAAAAUACCUAGAAGGAGGAUAUUUACAACAUCCAAGGAUAUAGGAGCCUCA”: the “apparent Kd” value by setting is: under setting [1], 68.1 nM; under setting [2], 42.4 nM.

For the sequence “AUGCCUCCACUAGGAUAUUACAUCUACAUUUCCACUUUCAAACAGACAUGAGGAUCACCCAUGUGUAAGAAGGAGUGCCUAGAG”, under setting [4], the “apparent Kd” value came out at 8.45 nM.

Consider “GUGGCAGGUGUCAGCCACAUGAGGAUCACCCAUGUUACUGAUCAGGAUAUUCGUGUGCGUCGCCGGAAGAAGGGAUUUGGACAU”, for which the “apparent Kd” value turned out to be 123 nM under setting [3] and 64.1 nM under setting [4].

For “CUAACACAUGAGGAUCACCCAUGUUAGGAUAUCAGCUGCAGCGCUCGACUGCAAUUUAUGAGAAGGAACUGUGG”, the “apparent Kd” value by setting is: under setting [3], 17.5 nM; under setting [4], 24.2 nM.

With “CUAAAACAUGAGGAUCACCCAUGUCAUUUAACUCAAGGAUAUAGAUCUGAGAGCUCAGCGCUAGAAGGUGAUUUUG”, the “apparent Kd” value amounted to 55.1 nM under setting [1] and 40.3 nM under setting [2].

“UGAGACAGAGGAUAUACAAAAGGGAAACGAGCACAGAGGAAACAUGAGGAUCACCCAUGUAGAAGGCUGAACAG”: the “apparent Kd” value reads like this: under setting [3], 6.99 nM; under setting [4], 19 nM.

As for “UGGAUUCGACAAGGAUAUGGUAGUCAUAGCACAUGAGGAUCACCCAUGUUAAAGCAAAACAAAGUCCAGAAGGUGUAAGUACGG”, the “apparent Kd” value under setting [1] amounted to 11.7 nM and the “apparent Kd” value under setting [2] came to 9.43 nM.

With “AAUUGAAUGGUAAGGAUAUAGGGUCGCGCCGAACGCUAGAAGGUACAUGAGGAUCACCCAUGUUGUGCGUCUUC”, the “apparent Kd” value under setting [3] was determined as 16.9 nM and the “apparent Kd” value under setting [4] was determined as 17.7 nM.

Consider “CUCGCAAAUGGAGGAUAUGCCGAGAUCCCUAUCCUCAGGACCUCCACAUGAGGAUCACCCAUGUUGCAGAAGGCCAGUGUGAAG”, for which the “apparent Kd” value is, setting by setting: under setting [3], 14.4 nM; under setting [4], 12.2 nM.

As to “AACAUUAGAGGAUAUAUCAUCUUUCACAUGAGGAUCACCCAUGUUCCUCAGUGUUAGUGUAUAGAAGGCUAAGACA”, the “apparent Kd” value under setting [3] worked out at 279 nM and the “apparent Kd” value under setting [4] is 26.9 nM.

“AUUUGACAUGAGGAUCACCCAUGUGACUUGUCGUGAGGAUAUUAUUGAAAUCUAUGUCAUUAAGAAGGCACAAUUU”: the “apparent Kd” value came to 32.7 nM under setting [1] and 16.5 nM under setting [2].

Take “AUGAGUAUUAAAGGAUAUCACUUAAUUGAUUGAUGAGAAGGUUAGAUGGCAUACAUGAGGAUCACCCAUGUGGUUUCAUGCGGU”: the “apparent Kd” value was determined as 86.3 nM under setting [3] and 59.2 nM under setting [4].

Take “GAGAGGGCUUGAGGAUAUCUUCACUCCGACAUGAGGAUCACCCAUGUAUUCCGUUGAUCGUUGGGAGAGAAGGCAACUUUGUAA”: the “apparent Kd” value reads like this: under setting [3], 58 nM; under setting [4], 54 nM.

“GUAUACAUGAGGAUCACCCAUGUCGUUCUCUUGAGAUGAACAGAGGAUAUGUGAGUAAUAGCGUGACAGAAGGCUGGACAUGAU”: the “apparent Kd” value amounted to 27.7 nM under setting [3] and 16.9 nM under setting [4].

For “GCAUGGACAUGAGGAUCACCCAUGUGUCGCCCUGGACCCGUUAGAAGGCCGUUCCAGAGAACAACGGAGGAUAUAAUUACAGCC”, the “apparent Kd” value worked out at 35.7 nM under setting [1] and 27 nM under setting [2].

As to “UCAAUCACACAUGAGGAUCACCCAUGUGAUAAUCAUGACUCAAGAAGGCAUGUGCAACUUGUUAAUGAGGAUAUUGGAGUAAUG”, the “apparent Kd” value came out at 31.9 nM under setting [3] and 22.3 nM under setting [4].
